# Measurements collected from several papers.
# Target: Megakaryocyte-associated tyrosine-protein kinase (MATK, Homo sapiens, UniProt P42679)
# Sequence (P42679 1-507, as in one of the studies): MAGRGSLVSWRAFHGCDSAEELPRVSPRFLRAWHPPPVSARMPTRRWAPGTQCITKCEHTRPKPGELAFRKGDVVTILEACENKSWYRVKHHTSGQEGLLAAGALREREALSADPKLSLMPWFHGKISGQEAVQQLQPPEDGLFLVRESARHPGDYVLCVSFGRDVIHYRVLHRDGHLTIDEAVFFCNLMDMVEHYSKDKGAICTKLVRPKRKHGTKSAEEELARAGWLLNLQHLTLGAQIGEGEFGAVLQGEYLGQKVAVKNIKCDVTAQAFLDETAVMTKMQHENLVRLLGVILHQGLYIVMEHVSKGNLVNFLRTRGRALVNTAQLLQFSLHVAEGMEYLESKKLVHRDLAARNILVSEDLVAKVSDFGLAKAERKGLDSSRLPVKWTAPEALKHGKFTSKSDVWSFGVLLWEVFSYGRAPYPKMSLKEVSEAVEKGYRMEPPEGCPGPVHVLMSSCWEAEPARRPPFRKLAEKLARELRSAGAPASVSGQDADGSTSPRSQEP
SMILES,test,setting,quantity,result
c1nc2c(Nc3ccc4c(c3)OCCO4)nc(Nc3ccc4c(c3)OCCO4)nc2[nH]1,"enzyme activity, inhibitor",10 µM,activity vs control,49%
CC1=C(C#N)C(c2ccc3c(c2)c(NC(=O)c2ccccc2C)nn3C)C(C#N)=C(C)N1,"cell-free assay, competition with immobilised ligand",1 µM,remaining binding,79%
CC(C)(C)c1nc(-c2cccc(NS(=O)(=O)c3c(F)cccc3F)c2F)c(-c2ccnc(N)n2)s1,"enzyme activity, inhibitor, radiometric",1 µM,remaining activity,90%
Nc1ncnc2occ(-c3ccc(NC(=O)Nc4cc(C(F)(F)F)ccc4F)cc3)c12,"cell-free assay, inhibitor",20 µM,remaining signal,13%
CCOCCn1cc(C(=O)Nc2ccc(-n3nc(-c4cccnc4)cc3C(F)(F)F)cn2)ccc1=O,"cell-free assay, competition with immobilised ligand",1 µM,remaining binding,90%
O=C1NC(=O)c2cc(Nc3ccc(F)cc3)c(Nc3ccc(F)cc3)cc21,cell-free assay,0.5 µM,remaining signal,93.5%
Cc1sc(C(=O)NC2COC2)cc1-n1cc(NC(=O)Nc2c(F)cccc2Cl)cn1,"enzyme activity, inhibitor",10 µM,remaining activity,97.8%
CNC(=O)c1cc(Oc2ccc(NC(=O)Nc3ccc(Cl)c(C(F)(F)F)c3)cc2)ccn1,cell-free assay,0.5 µM,remaining signal,114%
COc1cc2ncnc(Nc3ccc(Oc4ccccc4)c(C)c3C)c2cc1OC,"enzyme activity, inhibitor",1 µM,inhibition,-2%
CNC(=O)c1ccc(Nc2ncc(C(F)(F)F)c(NCc3nccnc3N(C)S(C)(=O)=O)n2)cc1,"cell-free assay, competition with immobilised ligand",0.1 µM,remaining binding,37%
CC(C)(O)[C@H]1CC[C@H](Nc2ccc3ncc(-c4cccc(C(F)(F)F)c4)n3n2)CC1,"enzyme activity, inhibitor",1 µM,remaining activity,102%
CCCS(=O)(=O)Nc1ccc(F)c(C(=O)c2c[nH]c3ncc(-c4ccc(Cl)cc4)cc23)c1F,"enzyme activity, inhibitor",1 µM,inhibition,< 20%
